Experimental data published in ChEMBL document CHEMBL1138564, “Microwave-induced synthesis and anti-microbial activities of 7,10,11,12-tetrahydrobenzo[c]acridin-8(9H)-one derivatives” (2009).
Values after ≈ are worked out from the molar mass of the structure shown. Active and inactive are the calls of the source. The calls are words filed in the database; no cut-off is given here.

Legend:
[1] = tested on: Aspergillus niger; test: Antimicrobial activity against Aspergillus niger NCIM 902 after 72 hrs by serial dilution method; type: functional; details: NCIM 1196, 72 h, in the assay text read “NCIM 1196” for “NCIM 902”
Summary of the method: (§1)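 MIC by broth dilution in Sabouraud's dextrose broth, only for fungi sensitive in disc diffusion. Two-fold serial dilutions of compounds are made in 1 ml broth per tube, range 3.9 to 1000. Inoculated tubes are incubated at 27 °C for 72 h.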

[2] = tested on: Aspergillus parasiticus; test: Antimicrobial activity against Aspergillus parasiticus NCIM 904 at 1000 ug/disk after 72 hrs by disk diffusion method; type: functional; details: NCIM 904, 72 h, read-out: DIZ
Summary of the method: (§2)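 Disc diffusion on Sabouraud's dextrose agar. 100 µl of fungal suspension at 10⁶ CFU/ml is spread on the plate. Discs carry test compounds at two loadings in DMSO; DMSO alone is the negative control. Clotrimazole disc is the positive reference. Plates are incubated at 27 °C for 72 h, and the zone of inhibition diameter is measured.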

[3] = tested on: Lipomyces lipofer; test: Antimicrobial activity against Lipomyces lipofer NCIM 3252 at 1000 ug/disk after 72 hrs by disk diffusion method; type: functional; details: NCIM 3252, 72 h, read-out: DIZ; summary of the method: as §2
[4] = tested on: Lipomyces lipofer; test: Antimicrobial activity against Lipomyces lipofer NCIM 3252 after 72 hrs by serial dilution method; type: functional; details: NCIM 3252, 72 h; summary of the method: as §1
[5] = tested on: Pseudomonas aeruginosa; test: Antimicrobial activity against Pseudomonas aeruginosa NCIM 2200 after 24 hrs by serial dilution method; type: functional; details: NCIM 2200, 24 h
Summary of the method: (§3)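 Broth dilution MIC in nutrient broth, run only for organisms found sensitive in disc diffusion. Compounds are two-fold serially diluted in 1 ml sterile broth per tube, spanning 3.9 to 1000. Inoculated tubes are incubated at 37 °C for 24 h.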

[6] = tested on: Bacillus cereus; test: Antimicrobial activity against Bacillus cereus NCIM 2155 after 24 hrs by serial dilution method; type: functional; details: NCIM 2155, 24 h; summary of the method: as §3
[7] = tested on: Salmonella typhimurium; test: Antimicrobial activity against Salmonella Typhimurium NCIM 2501 after 24 hrs by serial dilution method; type: functional, Salmonella enterica subsp. enterica serovar Typhimurium; details: Salmonella enterica, NCIM 2501, 24 h
[8] = tested on: Aliivibrio fischeri; test: Antimicrobial activity against Vibrio fischeri NCIM 2154 at 1000 ug/disk after 24 hrs by disk diffusion method; type: functional; details: NCIM 2154, 24 h, read-out: DIZ
Summary of the method: (§4)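 Disc diffusion. 100 µl of bacterial suspension at 10⁸ CFU/ml was spread on Mueller–Hinton agar. Discs loaded with test compound dissolved in DMSO were placed on the lawn, with a DMSO-only disc as negative control. Plates were incubated at 37 °C for 24 h, and the inhibition zone diameter was measured.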

[9] = tested on: Pseudomonas aeruginosa; test: Antimicrobial activity against Pseudomonas aeruginosa NCIM 2200 at 1000 ug/disk after 24 hrs by disk diffusion method; type: functional; details: NCIM 2200, 24 h, read-out: DIZ
Summary of the method: (§5)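 Disc diffusion on Mueller–Hinton agar. 100 µl of bacterial suspension at 10⁸ CFU/ml is spread on the plate. Discs carry test compounds at two loadings, dissolved in DMSO; DMSO alone serves as negative control. Ofloxacin disc is the positive reference. Plates are incubated at 37 °C for 24 h, and the inhibition zone diameter is measured.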

[10] = tested on: Lipomyces lipofer; test: Antimicrobial activity against Lipomyces lipofer NCIM 3252 at 500 ug/disk after 72 hrs by disk diffusion method; type: functional; details: for zone of inhibition at 500 µg/disc: NCIM 3252, 72 h, read-out: DIZ; summary of the method: as §2
[11] = tested on: Aspergillus fumigatus; test: Antimicrobial activity against Aspergillus fumigatus NCIM 902 after 72 hrs by serial dilution method; type: functional; details: NCIM 902, 72 h; summary of the method: as §1
[12] = tested on: Aspergillus niger; test: Antimicrobial activity against Aspergillus niger NCIM 902 at 1000 ug/disk after 72 hrs by disk diffusion method; type: functional; details: NCIM 1196, 72 h, in the assay text read “NCIM 1196” for “NCIM 902”, read-out: DIZ; summary of the method: as §2
[13] = tested on: Aspergillus flavus; test: Antimicrobial activity against Aspergillus flavus NCIM 902 at 500 ug/disk after 72 hrs by disk diffusion method; type: functional; details: NCIM 902, 72 h, read-out: DIZ; summary of the method: as §2
[14] = tested on: Bacillus cereus; test: Antimicrobial activity against Bacillus cereus NCIM 2155 at 500 ug/disk after 24 hrs by disk diffusion method; type: functional; details: for zone of inhibition at 500 µg/disc: NCIM 2155, 24 h, read-out: DIZ; summary of the method: as §5
[15] = tested on: Staphylococcus; test: Antimicrobial activity against Staphylococcus albus NCIM 2178 at 1000 ug/disk after 24 hrs by disk diffusion method; type: functional; details: NCIM 2178, 24 h, read-out: DIZ; summary of the method: as §4
[16] = tested on: Klebsiella aerogenes; test: Antimicrobial activity against Klebsiella aerogenes NCIM 2239 after 24 hrs by serial dilution method; type: functional; details: NCIM 2239, 24 h; summary of the method: as §3
[17] = tested on: Staphylococcus; test: Antimicrobial activity against Staphylococcus albus NCIM 2178 after 24 hrs by serial dilution method; type: functional; details: NCIM 2178, 24 h
[18] = tested on: Salmonella typhimurium; test: Antimicrobial activity against Salmonella Typhimurium NCIM 2501 at 500 ug/disk after 24 hrs by disk diffusion method; type: functional, Salmonella enterica subsp. enterica serovar Typhimurium; details: Salmonella enterica, NCIM 2501, 24 h; read-out: DIZ; summary of the method: as §4
[19] = tested on: Aspergillus niger; test: Antimicrobial activity against Aspergillus niger NCIM 902 at 500 ug/disk after 72 hrs by disk diffusion method; type: functional; details: NCIM 1196, 72 h, in the assay text read “NCIM 1196” for “NCIM 902”, read-out: DIZ; summary of the method: as §2
[20] = tested on: Penicillium chrysogenum; test: Antimicrobial activity against Penicillium chrysogenum NCIM 707 after 72 hrs by serial dilution method; type: functional; details: NCIM 707, 72 h; summary of the method: as §1
[21] = tested on: Rhodococcus corynebacterioides; test: Antimicrobial activity against Corynebacterium rubrum NCIM 2252 after 24 hrs by serial dilution method; type: functional; details: Rhodococcoides corynebacterioides, NCIM 2252, 24 h; summary of the method: as §3
[22] = tested on: Proteus vulgaris; test: Antimicrobial activity against Proteus vulgaris NCIM 2027 after 24 hrs by serial dilution method; type: functional; details: NCIM 2027, 24 h; summary of the method: as §3

MIC [1] | MIC [4] | MIC [5] | MIC [6] | MIC [7] | MIC [16] | MIC [17] | MIC [20] | MIC [21] | MIC [22] | SMILES | zone of inhibition at 1000 µg/disc [2] | zone of inhibition at 1000 µg/disc [3] | zone of inhibition at 1000 µg/disc [8] | zone of inhibition at 1000 µg/disc [9] | zone of inhibition at 1000 µg/disc [12] | zone of inhibition at 500 µg/disc [13] | zone of inhibition at 500 µg/disc [14] | zone of inhibition at 1000 µg/disc [15] | zone of inhibition at 500 µg/disc [18] | zone of inhibition at 500 µg/disc [19] | other results
62.5 µg/mL (≈ 174 µM) | 125 µg/mL (≈ 347 µM) | 62.5 µg/mL (≈ 174 µM) | 15.6 µg/mL (≈ 43.4 µM) | 62.5 µg/mL (≈ 174 µM) | 125 µg/mL (≈ 347 µM) | 62.5 µg/mL (≈ 174 µM) | 125 µg/mL (≈ 347 µM) | 125 µg/mL (≈ 347 µM) | 125 µg/mL (≈ 347 µM) | O=C1CCCC2=C1C(c1ccc(Cl)cc1)c1ccc3ccccc3c1N2 (stereo not drawn) | 12 mm | 9 mm | 9 mm | 10 mm | 8 mm | 7 mm | 10 mm | 10 mm | 9 mm | 8 mm | diameter of the inhibition zone (DIZ) [10]: inactive; MIC [11]: 62.5 µg/mL (≈ 174 µM)
62.5 µg/mL (≈ 169 µM) | 62.5 µg/mL (≈ 169 µM) | 62.5 µg/mL (≈ 169 µM) | 31.2 µg/mL (≈ 84.4 µM) | 31.2 µg/mL (≈ 84.4 µM) | 31.2 µg/mL (≈ 84.4 µM) | 125 µg/mL (≈ 338 µM) | 125 µg/mL (≈ 338 µM) | 62.5 µg/mL (≈ 169 µM) | 125 µg/mL (≈ 338 µM) | CC1(C)CC(=O)C2=C(C1)Nc1c(ccc3ccccc13)C2c1ccc(O)cc1 (stereo not drawn) | 14 mm | 10 mm | 9 mm | 9 mm | 10 mm | 9 mm | 9 mm | 8 mm | 9 mm | 8 mm | zone of inhibition at 500 µg/disc [10]: 7 mm
62.5 µg/mL (≈ 183 µM) | 62.5 µg/mL (≈ 183 µM) | 125 µg/mL (≈ 366 µM) |  | 125 µg/mL (≈ 366 µM) | 62.5 µg/mL (≈ 183 µM) | 62.5 µg/mL (≈ 183 µM) | 125 µg/mL (≈ 366 µM) | 125 µg/mL (≈ 366 µM) | 125 µg/mL (≈ 366 µM) | O=C1CCCC2=C1C(c1ccc(O)cc1)c1ccc3ccccc3c1N2 (stereo not drawn) | 13 mm | 11 mm | 9 mm | 9 mm | 9 mm | 7 mm |  | 10 mm | 7 mm | 9 mm | zone of inhibition at 500 µg/disc [10]: 10 mm; diameter of the inhibition zone (DIZ) [14]: inactive
